AP complement – alternative pathway complement inhibition, orthogonal assay. inhibition, % at 5 µM. hit rate 0.08% among 62,000. AID 1235. Human serum alternative complement pathway, LPS-coated ELISA, C3 deposition; tested in compound mixtures;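 active means inhibition above 30% in each of the two pooled mixtures holding the compound, so the lower value exceeds 30%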;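 further: 0% = serum in Mg-EGTA without compound and 100% = EDTA serum blank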
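Assay system: human serum alternative complement pathway, C3 deposition on LPS-coated wells; Dosing: 5 µM per compound in ten-compound mixtures; Detection: Anti-C3 ELISA, OD 450 nm; Buffer or medium: Mg2+-EGTA GVB++ buffer containing human serum at 1:15 dilution; Timing: 1 h at 37 °C; Replication: two different pools per compound.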
PLK1 kinase inh – blocks human PLK1 kinase activity; P53350; recombinant PLK1 kinase, TR-FRET peptide phosphorylation; inhibition, % at 10 µM; hit rate 0.53% among 97,000; AID 619;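 active means inhibition of 50% or more in the single-concentration screen; inactive means inhibition below 50%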;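 further: 0% = DMSO max control and 100% = H-89 dihydrochloride min control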
Target sequence (P53350 whole entry, looked up): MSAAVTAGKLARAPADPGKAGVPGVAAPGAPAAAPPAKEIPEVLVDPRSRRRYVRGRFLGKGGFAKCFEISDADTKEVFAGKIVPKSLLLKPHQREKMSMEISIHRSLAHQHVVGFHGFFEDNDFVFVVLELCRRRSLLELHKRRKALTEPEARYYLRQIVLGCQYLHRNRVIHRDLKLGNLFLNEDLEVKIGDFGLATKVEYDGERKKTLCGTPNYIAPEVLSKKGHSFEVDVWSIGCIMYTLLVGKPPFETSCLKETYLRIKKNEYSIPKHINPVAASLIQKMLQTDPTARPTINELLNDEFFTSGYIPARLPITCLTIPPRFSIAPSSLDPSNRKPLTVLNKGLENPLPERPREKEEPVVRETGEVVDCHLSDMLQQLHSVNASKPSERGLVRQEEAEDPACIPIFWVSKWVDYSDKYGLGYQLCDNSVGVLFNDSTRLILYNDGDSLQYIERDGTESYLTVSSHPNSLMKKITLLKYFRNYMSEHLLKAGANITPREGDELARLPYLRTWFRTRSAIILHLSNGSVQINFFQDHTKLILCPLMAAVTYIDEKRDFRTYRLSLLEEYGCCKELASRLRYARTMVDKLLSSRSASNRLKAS
HePTP inh – blocks human HePTP tyrosine phosphatase; P35236; recombinant HePTP phosphatase activity, OD absorbance; inhibition, % at 20 µM; hit rate 0.64% among 110,000; in the data active means inhibition above about 50%;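 further: plate controls were vehicle for no effect and reference inhibitor for full effect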
HEK293 NFkB inh – inhibitors of the PMA/ionomycin-induced NF-kB reporter in HEK293 cells; hit rate 0.21% among 62,000; HEK-293 NF-kB luciferase reporter, luminescence; inhibition, % at 3 µM; AID 465;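 active means inhibition above the mean of all tested compounds plus 3 SD, cut at about 40% in these data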;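 further: 0% = stimulated DMSO wells and 100% = 10 µM reference inhibitor 5653914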
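Material: HEK-293 cells with stable firefly luciferase reporter driven by four HIV NF-kB elements / Also added: PMA plus ionomycin mix as NF-kB-activating stimulus / Compound dosing: 3 µM once, 0.30% DMSO / Times: 1 h pretreatment, 16 h stimulation, 37 °C / Signal: luminescence / Evaluation: per-plate % inhibition versus controls / Benchmarks: DMSO and 10 µM reference inhibitor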
PLK1 PBD inh – inhibitors of human Plk1 polo box domain binding; Plk1 PBD phosphopeptide binding, fluorescence polarization; inhibition, %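 (tested at about 20 µM)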; hit rate 0.13% among 97,000; in the data active means inhibition above about 34%, passing the limit was not always enough
Pyk2 oligo antag – blocks oligomerization of human Pyk2 in cells. Q14289. Q293 cells, Pyk2 FERM NanoBiT luminescence; active compounds read low. z-score (the deposit names both 25 µM and 10 µM). hit rate 0.83% among 99,000. AID 1347419;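 active means Z-score of -3 or lower, scaled per plate to the spread of control and sample wells; inactive means z-score above -3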;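 further: negative z-score means lost luminescence so less FERM oligomerization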
PLK1 inh conf – confirmation of human PLK1 kinase inhibitors | shares compounds with PLK1 kinase inh | recombinant PLK1 kinase, TR-FRET peptide phosphorylation | inhibition, % at 10 µM | hit rate 20% among 210 | AID 744;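 active means inhibition at or above 50% in each of two repeat confirmation tests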;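 further: 0% = DMSO max control and 100% = H-89 kinase-blocked min control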
Plk1 interf – Plk1 assay compound interference counter-screen hit; shares compounds with PLK1 kinase inh; 210 tested, under 10 active; AID 756; inhibition (interference), % at 10 µM; Plk1 TR-FRET assay interference, compound added post-reaction;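 active means both duplicate runs show 50% or greater inhibition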;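 further: 0% = DMSO max control and 100% = H-89 min control inhibited reaction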
Redox H2O2 DR – redox cycling H2O2 generation counter-screen for Plk1 PBD. AID 876. 120 tested, under 10 active. EC50, µM. DTT. shares compounds with PLK1 PBD inh; call rule not given here
The depositor's hits bear a star; · = not tested or not shown. Shown are actives, neighbours in structure and some others; about 1.5% of the full set was active somewhere.

SMILES	AP complement	PLK1 kinase inh	HePTP inh	HEK293 NFkB inh	PLK1 PBD inh	Pyk2 oligo antag	PLK1 inh conf	Plk1 interf	others
CC1(C)CC(=O)c2sc(NC(=O)C3CC3)nc2C1	12	75*	0	4	6	·	-3	-52
COc1ccc(N2Nc3n[nH]c(N)c3N2)cc1	·	80*	·	·	12	-0.27	74*	-51
C=CCSc1nnc(-c2cc(Br)ccc2N)c(=O)[nH]1	11	71*	5	14	-24	·	-11	-61
C=CCSc1nnc(-c2c[nH]c3ccccc23)n1CCOC	0	3	5	5	-18	1.7	·	·
O=C(/C=C\c1ccccc1)Nc1ccc2c3c(cccc13)CC2	·	·	-2	·	·	·	·	·
COc1ccc(C)cc1Nc1cc(C)c2ccccc2n1	·	·	5	·	·	·	·	·
Cc1ccc(-c2noc(C3CCCN(C(=O)c4c(F)cccc4F)C3)n2)cc1 (centres undefined)	7	125*	-1	15	18	-1.8	-7	-52
O=C(c1ccc(-c2ccc(Br)cc2)o1)N1CCOCC1	·	·	-5	·	·	·	·	·
O=C(CCN1C(=O)/C(=C/c2ccccc2)SC1=S)Nc1ncc(Cc2ccccc2Cl)s1	·	·	12	·	·	·	·	·
COC(=O)c1sc2nc(CSc3nc4ccc(C)cc4[nH]3)[nH]c(=O)c2c1C	·	71*	·	·	-9	1.6	42	-43
CC1=C(C(=O)OC(C)C)C(c2cccnc2)n2ncnc2N1 (centres undefined)	9	83*	0	6	7	·	5	-44
CCCCOC(=O)c1ccc(NC(=O)c2cccc(OC)c2)cc1	·	·	0	·	·	·	·	·
O=C(COc1ccccc1)N1CCCCC1	·	·	-4	·	·	·	·	·
Cn1c(NC(=O)c2ccccc2C(F)(F)F)cc(=O)n(C)c1=O	11	76*	3	19	0	·	4	-59
Cc1ccc(NC(=O)CSc2nc3nc(C)cc(C)c3c(=O)[nH]2)cc1	9	73*	5	-8	-24	-0.09	7	-54
O=C(CN(Cc1ccccc1)S(=O)(=O)c1ccc(Br)cc1)NCc1ccco1	·	85*	·	·	12	-0.99	-8	-58
Fc1ccc(Br)cc1C1C=C(c2cccnc2)Nc2ncnn21 (centres undefined)	16	88*	3	4	-8	·	46	-51
NC(=O)CSc1nnc(-c2ccncc2)n1-c1ccc(Cl)cc1	-1	73*	-3	2	0	·	-9	-49
COc1ccc(N2CC(C(=O)NC3CC(C)(C)NC(C)(C)C3)CC2=O)cc1 (centres undefined)	0	70*	0	5	10	·	-8	-50
C=CCSc1nccc(-c2cc(Cl)sc2Cl)n1	·	-2	·	·	46*	-0.37	·	·	Redox H2O2 DR=>50
O=C(Nc1ccccc1)Nc1nnc(-c2ccc([N+](=O)[O-])cc2)s1	·	·	-12	·	·	·	·	·
COC(=O)c1ccc(C(=O)OC)c(NC(=O)CC(c2ccccc2)c2ccccc2)c1	·	·	8	·	·	·	·	·
CCc1ccc(C2C(C(=O)OC)=CN(Cc3ccc(C)cc3)C=C2C(=O)OC)s1	·	·	-7	·	·	·	·	·
Cc1cc(NC(=O)CSc2nnc3c4ccccc4n(C)c3n2)no1	·	·	9	·	·	·	·	·
Cc1ccc2[nH]c(C(=O)N/N=C/c3ccc(O)cc3O)c(-c3ccccc3)c2c1	·	·	-3	·	·	·	·	·
COC(=O)C1=C(C)NC(=O)NC1c1ccc(OC)c(OC)c1OC (centres undefined)	·	·	8	·	·	·	·	·
CCc1ccc(N(CC(=O)NC2CCCCC2)S(=O)(=O)c2c(C)noc2C)cc1	14	74*	7	14	12	·	-8	-59
COc1cccc(C2CC(c3ccc(Cl)cc3Cl)n3nc(N)nc3N2)c1 (centres undefined)	-1	75*	-12	7	-28	·	-6	-51
CCC1=NN2C(=N)/C(=C/c3ccc(-c4ccc(F)cc4)o3)C(=O)N=C2S1	·	·	-23	·	·	·	·	·

From PubChem
